Measurements as given in ChEMBL document CHEMBL1142229, “Docosahexaenoic acid alters bilayer elastic properties” (Proc Natl Acad Sci U S A, 2007).
Active and inactive are the calls of the source. No cut-off for these calls is given here.

Assays:
[1] = Effect on gramicidin channel 13 activity
Outline: (§1)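 Planar bilayers of DC18:1PC (20 mg/ml in n-decane) across a ≈1.6 mm hole in a Teflon partition, in 1 M NaCl, 10 mM Hepes, pH 7.0. Opposite-helix-sense gA analogue pairs, gA(13) and AgA(15). Fatty acid added to both sides from ethanolic stock with NaOH and BHT, stirred 5 min, equilibrated 10 min. Single-channel currents and lifetimes recorded before and after addition. Where stated, cholesterol:DC18:1PC molar ratio 1:1.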

[2] = Partition coefficient (x10-4) across dieicosenoyl-phosphatidylcholine bilayer; type: ADME; settings: lipid bilayer/electrolyte
Outline: (§2)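 Lipid/electrolyte partition coefficient measured with ADIFAB (0.2 μM) in 1 M NaCl, 10 mM Hepes, pH 7.0 at 25 ± 1°C. Extruded vesicles at ≈100 μM phospholipid; total fatty acid raised stepwise over 3–30 μM, 3–5 min equilibration per step. Emission read at 432 and 505 nm (excitation 386 nm), corrected for cuvette binding. Kp from free vs total FA and Vm/Va; triplicate, averaged over concentrations.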

[3] = Activity at gramicidin A negative channel 15 assessed as increase in single channel current; outline: as §1
[4] = Activity at gramicidin channel 13 assessed as increase in single channel current at 10 uM; outline: as §1
[5] = Activity at gramicidin channel 13 assessed as increase in single channel current at 10 uM in presence of cholesterol; outline: as §1
[6] = Partition coefficient (x10-4) across dioleoylphosphatidylcholine bilayer; type: ADME; settings: lipid bilayer/electrolyte; outline: as §2
[7] = Activity at gramicidin channel 13 assessed as increase in single channel current; outline: as §1
[8] = Partition coefficient (x10-4) across dioleoylphosphatidylcholine bilayer in presence of cholesterol; type: ADME; settings: lipid bilayer/electrolyte; outline: as §2

Activity [1] | Partition coefficient [2] | Activity [3] | Activity [4] [%] | Activity [5] [%] | Partition coefficient [6] | Activity [7] | Partition coefficient [8] | Structure (SMILES)
inactive | 246 | inactive | 5 | 15 | 254 | inactive |  | CCCCCCCC/C=C\CCCCCCCC(=O)O [OLEIC ACID]
Active | 20 | Active | 15 | 65 | 20 | Active | 19 | CC/C=C\C/C=C\C/C=C\C/C=C\C/C=C\C/C=C\CCC(=O)O [DOCONEXENT]
